eIF4E-4G inh: eIF4E/eIF4G interaction inhibition in translation initiation; P63073+Q04637; TR-FRET eIF4E-eIF4GI(517-606) binding, 2 h; inhibition, % at 21.7 µM; actives 0.37% (n = 220,000);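 further: 0% = full FRET control wells and 100% = background wells lacking eIF4GI fragment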
EBV gp42 block: blocks Epstein-Barr virus glycoprotein 42 binding; Q1HVG2; Fluorescence polarization binding assay, mP read-out; inhibition, % (tested at 21.74 µM); actives 0.42% (n = 220,000); in the data active means inhibition above about 50%
WT yeast gro inh: growth inhibition of WT yeast, mitochondrial fusion screen; mitochondrial fusion phenotypic screen, WT strain; inhibition, % at 10 µM; actives 2.1% (n = 190,000); in the data active means inhibition above about 58%; tested in S. cerevisiae
14-3-3 Bad PPI: disrupts binding of bovine 14-3-3 zeta to phospho-Bad peptide. P63103. AID 781. TR-FRET 14-3-3zeta/Dy647-pBad peptide displacement, 1 h. inhibition, % at 21.7 µM. actives 0.71% (n = 220,000);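 active means inhibition above about 70%, limit read from the data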;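 further: 0% = full 14-3-3 plus peptide FRET controls and 100% = background without 14-3-3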
Target sequence (P63103 whole entry, looked up): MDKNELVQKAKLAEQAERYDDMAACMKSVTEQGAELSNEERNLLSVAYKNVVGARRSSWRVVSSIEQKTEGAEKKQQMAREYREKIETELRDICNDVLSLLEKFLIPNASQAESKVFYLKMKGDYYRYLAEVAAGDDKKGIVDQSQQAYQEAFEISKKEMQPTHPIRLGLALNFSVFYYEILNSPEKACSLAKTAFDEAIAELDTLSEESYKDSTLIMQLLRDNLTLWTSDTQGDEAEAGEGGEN
NCF1 inh: blocks human p47phox regulatory protein of NADPH oxidases; AID 1274; inhibition, % at 24.7 µM; p47phox/p22phox peptide binding, fluorescence polarization, 2 h; P14598; actives 0.53% (n = 220,000);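 further: 0% = p47phox with labelled peptide and 100% = labelled peptide alone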
RBBP9 inh: blocks human serine hydrolase RBBP9. inhibition, % at 7.94 µM. actives 0.2% (n = 220,000). recombinant RBBP9, FP-Rh probe fluorescence polarization. AID 1515. O75884;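 active means inhibition above the campaign mean of all tested compounds plus 3 SD, cut at about 14% in these data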;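 further: plate controls were DMSO wells with RBBP9 for no effect and wells lacking RBBP9 protein for full effect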
Target sequence (O75884 whole entry, looked up): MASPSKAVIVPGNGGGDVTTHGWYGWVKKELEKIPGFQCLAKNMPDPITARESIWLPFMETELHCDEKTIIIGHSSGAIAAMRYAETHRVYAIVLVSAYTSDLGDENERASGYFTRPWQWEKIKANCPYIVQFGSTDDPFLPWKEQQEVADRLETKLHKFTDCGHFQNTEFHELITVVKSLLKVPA
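Test system – recombinant human RBBP9 · Input – RBBP9 2.5 µM in dispensing solution, pre-mixing · Medium – Tris buffer pH 8.0, NaCl, Pluronic · Schedule – preincubation 30 min plus labeling 45 min at 25 °C · Measured by – fluorescence polarization · Measure – % inhibition · Controls – DMSO and no-protein wells · Replicates – one well per compound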
* hit, by the source's call; x = no result shown; + = active, no number; [ ] = remark or other dose. A selection: hits, their analogues and other compounds. The true share with any hit is near 3.7%.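 How the source made its calls, unless noted: active means inhibition above about 30% (limit read from the data); inactive means the rest.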

SMILES	eIF4E-4G inh	EBV gp42 block	WT yeast gro inh	14-3-3 Bad PPI	NCF1 inh	RBBP9 inh
CC(=O)N1CC=C2C(C#N)=C(N)C(C#N)(C#N)[C@H](c3ccoc3)[C@H]2C1	-2	17	10	-10	-17	0
CCCCNC(=S)N1CCN(C(c2ccccc2)c2ccccc2)CC1	-3	7	66*	-19	-8	-8
CCOC(=O)Cn1c(=O)oc2cc(S(=O)(=O)NCCC(C)C)ccc21	0	3	1	-2	4	-4
Cc1ccc(C(=O)C2C(=O)c3ccccc3C2=O)cc1	9	5	-5	82*	8	5
Cc1c(Nc2scc(-c3ccccc3)[n+]2-c2ccccc2)c(=O)n(-c2ccccc2)n1C	4	-18	35	8	-1	-3
COc1cc(-c2ncc3ccccn23)cc(OC)c1OC	6	-12	6	73*	5	-4
CC1(C)C2CCC(C2)C1(C)NC(=O)CN1CCOCC1 (configuration not stated)	-3	-5	13	74*	3	4
O=C(c1cnccn1)N1CCc2c([nH]c3ccccc23)C1c1cccc(Cl)c1 (configuration not stated)	1	19	61*	-9	-5	-4
O=C(Nc1cccc(-c2nc3cccnc3s2)c1)C1c2ccccc2Oc2ccccc21	34*	-47	-6	91*	25	-7
NS(=O)(=O)c1ccc(NC(=O)Nc2ccc(C(F)(F)F)cc2)cc1	5	-1	x	-4	-25	-44
COc1cccc2c(=O)cc(C)n(CC(=O)Nc3cccc(C)c3)c12	2	-5	-4	3	-7	4
CCn1ccnc1CN(C)Cc1cn(-c2cccc(C)c2)nc1-c1cccc(F)c1	10	-1	65	3	1	-12
CCOc1ccccc1NC(=O)C1CCN(S(=O)(=O)c2cccc3cccnc23)CC1	57*[fluorescence artefact?]	-13	-13	1	-8	x
OCCN(Cc1ccccc1)CC(O)COc1ccc(-c2ccccc2)cc1 (configuration not stated)	-4	-19	66*	0	-15	-9
O=[N+]([O-])c1cn(Cc2ccc(Cl)cc2)cn1	2	-5	-14	16	-5	2
CCOC(=O)c1cc(NC(=O)c2ccco2)ccc1N1CCOCC1	0	-4	-8	-2	7	-6
O=C1NCCN(Cc2ccc(Cl)c(F)c2)C1CC(=O)N1CCCCO1 (configuration not stated)	-3	-2	-3	-11	-7	-7
COc1ccccc1Nc1ncnc2nc[nH]c12	2	-9	70*	3	-5	-6
CCCSc1nc2c3c(sc2c(=O)[nH]1)CC(C)(CC)OC3 (configuration not stated)	3	-6	-14	0	-22	7
CCOc1ccc(NCc2nnc(SCc3ccc(Cl)cc3)n2-c2ccccc2)cc1	8	3	60*	-15	-10	0
Cc1ccc2nc3sc(-c4nnc(-c5ccccc5[N+](=O)[O-])o4)c(N)c3cc2c1	3	30	3	88*[fluorescence artefact?]	44*	0
CNS(=O)(=O)c1cnccc1N1CCN(c2cccc(Cl)c2)CC1	1	-9	1	11	-8	2
COC(=O)c1ccccc1NC(=O)CSc1ncn[nH]1	2	-14	x	-2	-1	-9
NS(=O)(=O)c1ccc(N2N=C(c3ccccc3)CC2c2cccc(F)c2)cc1 (configuration not stated)	6	3	85*	2	-15	-2
O=C1ON=C(c2ccccc2)/C1=C/c1ccc(-c2ccccc2[N+](=O)[O-])o1	5	0	8	22	142*	3
SMILES	eIF4E-4G inh	EBV gp42 block	WT yeast gro inh	14-3-3 Bad PPI	NCF1 inh	RBBP9 inh
COc1cccc(C(=O)OCn2nnc3ccccc3c2=O)c1	3	-12	-6	5	-22	-5
COc1cccc(N=c2oc3c(C)ncc(CO)c3cc2C(=O)Nc2ccccc2OC)c1	-53	-12	1	91*[fluorescence artefact?]	9	1
Cn1c(Cc2ccccc2)nnc1SCC(=O)c1ccc(Br)s1	1	-8	63*	-6	-7	-1
Cc1nn(Cc2ccccc2)c(Cl)c1C(=O)OC(C)C#N (configuration not stated)	1	1	0	5	5	-7
COc1ccc(C2C(C(=O)N3CCCCC3)CC(=O)N2c2ccc(OC)cc2)cc1 (configuration not stated)	3	-22	-32	2	1	-9
CCCc1ccc(-c2cc(C(=O)NC3=NCCS3)c3ccccc3n2)cc1	7	-7	80*	0	-25	-4
COc1ccc(CNC(=O)C2CC(=O)N(c3ccc(OCC(=O)N4C(C)CCCC4C)cc3)C2)cc1 (configuration not stated)	-4	-11	64*	-5	-6	-15
c1ccc(-c2nnc(CSc3nnc(-c4ccncc4)n3Cc3ccco3)o2)cc1	-1	-22	82*	-13	-10	-7
CCC(Sc1nc2ccccc2c2nc3ccccc3n12)C(=O)NCc1ccco1 (configuration not stated)	8	-8	16	78*	23	-1
CS(=O)(=O)N1CCN(c2ccc(NC(=O)c3cccnc3Cl)cc2)CC1	-4	1	-7	-6	12	4
Cc1ccc(C(=O)NC2c3ccccc3-c3ccccc32)cc1	-3	-10	-11	5	-13	-1
NNC(=O)c1ccc(Cn2cc(Cl)cn2)cc1	7	-1	-8	2	-7	-8
CCOC(=O)c1c(NS(=O)(=O)Cc2ccccc2)sc2c1CCCC2	-6	-2	31	-4	-6	-9
C=CCn1c(SCC(N)=O)nc(C)cc1=O	1	-6	61*	21	-8	-9
CC1CCc2c(sc3nc(CSc4ncn[nH]4)[nH]c(=O)c23)C1 (configuration not stated)	2	-7	-14	-3	-3	-10
c1ccc2cc(CSCc3nc4ccccc4[nH]3)ccc2c1	3	12	74*	0	-12	-11
CN(C(=O)Cn1cc(C(F)(F)F)ccc1=O)c1c(N)n(Cc2ccccc2)c(=O)[nH]c1=O	1	-10	x	0	-6	-4
COc1cc(CC(=O)Nc2ccc(S(=O)(=O)NC3=NCCCCC3)cc2)cc(OC)c1OC	-3	5	-13	-11	-7	-3
NCCCC[C@H](NC(=O)C1CCNCC1)c1nnc(CN)o1	-2	-1	-1	-6	-7	5
COc1ccc(C(=O)OC(C)C(=O)Nc2cc(C(F)(F)F)ccc2Cl)c(OC)c1OC (configuration not stated)	0	0	9	2	-2	-4
CCN1C(=O)/C(=C/c2nc3ccccc3c(=O)n2-c2ccc(C)cc2)c2ccccc21	-1	-2	4	11	-13	-2
COc1ccc2c(c1)nc(SCC(=O)C(C)(C)C)n2C	-5	-17	13	73*	-8	0
C=CCN(c1ccccc1C(=O)O)S(=O)(=O)c1ccc(C)cc1	-3	0	-1	-8	-5	-2

Screening data from PubChem BioAssay.
